Calls of active or inactive are those of the source. No cut-off for these calls is given here.
How the values were obtained:
Aurora kinase A = target: T1, Aurora kinase A (Homo sapiens, UniProt O14965); experiment: Inhibition of recombinant GST-tagged Aurora A expressed in Sf9 insect cells after 90 mins by Kinase-Glo assay
T1 sequence (O14965 whole entry): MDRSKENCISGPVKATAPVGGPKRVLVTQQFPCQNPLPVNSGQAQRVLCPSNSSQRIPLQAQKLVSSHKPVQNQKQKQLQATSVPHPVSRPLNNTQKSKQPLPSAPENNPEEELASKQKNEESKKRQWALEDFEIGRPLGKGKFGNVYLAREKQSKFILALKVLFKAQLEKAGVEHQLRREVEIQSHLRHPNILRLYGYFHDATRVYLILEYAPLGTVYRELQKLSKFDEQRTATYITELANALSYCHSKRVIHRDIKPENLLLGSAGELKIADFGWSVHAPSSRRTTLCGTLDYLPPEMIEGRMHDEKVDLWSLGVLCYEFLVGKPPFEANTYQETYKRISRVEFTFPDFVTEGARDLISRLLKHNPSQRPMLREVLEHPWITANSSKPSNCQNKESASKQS
Summary of the method: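 GST-Aurora A kinase domain (S123–S401, 150 ng) from Sf9 cells. Buffer was 50 mM Tris-HCl pH 7.4 with 10 mM NaCl, 10 mM MgCl2, 0.01% BSA and 1 mM DTT. Kinase-Glo Plus was added for 20 min at 25 °C before the luminescence read.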

[1] = target: Vascular endothelial growth factor receptor 2 (Homo sapiens, UniProt P35968); experiment: Inhibition of recombinant GST-tagged VEGFR2 expressed in Sf9 insect cells after 120 mins by Kinase-Glo assay; assay type: cell-based
[2] = target: Vascular endothelial growth factor receptor 1 (Homo sapiens, UniProt P17948); experiment: Inhibition of recombinant GST-tagged VEGFR1 expressed in Sf9 insect cells after 120 mins by Kinase-Glo assay
Summary of the method: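 GST-VEGFR1 (R781–I1338) or GST-VEGFR2 (V789–V1356) kinase domain, 50–100 ng, from Sf9 cells. Read-out was Kinase-Glo Plus luminescence.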

MOLM-13 [3] = experiment: Antiproliferation activity against human MOLM13 cells expressing FLT3 mutation assessed as cell viability after 72 hrs by MTS method; assay type: functional; conditions: MOLM-13, 72 h
[4] = target: High affinity nerve growth factor receptor (Homo sapiens) (UniProt P04629); experiment: Inhibition of TRKA at 0.1 uM
[5] = target: Proto-oncogene tyrosine-protein kinase receptor Ret (Homo sapiens) (UniProt P07949); experiment: Inhibition of RET at 0.1 uM
[6] = target: Proto-oncogene tyrosine-protein kinase Src (Homo sapiens) (UniProt P12931); experiment: Inhibition of SRC at 0.1 uM
[7] = target: Vascular endothelial growth factor receptor 3 (Homo sapiens) (UniProt P35916); experiment: Inhibition of VEGFR3 at 0.1 uM
[8] = target: Mast/stem cell growth factor receptor Kit (Homo sapiens) (UniProt P10721); experiment: Inhibition of c-Kit at 0.1 uM
[9] = target: Platelet-derived growth factor receptor alpha (Homo sapiens) (UniProt P16234); experiment: Inhibition of PDGFR alpha at 0.1 uM
[10] = target: Platelet-derived growth factor receptor beta (Homo sapiens) (UniProt P09619); experiment: Inhibition of PDGFR beta at 0.1 uM
[11] = target: Macrophage colony-stimulating factor 1 receptor (Homo sapiens) (UniProt P07333); experiment: Inhibition of CSF1R at 0.1 uM
MV4-11 [12] = experiment: Antiproliferation activity against FLT3/ITD harboring human MV4-11 cells after 72 hrs by MTS method; assay type: functional; conditions: MV4-11, 72 h
[13] = Antiproliferation activity against human RS4:11 cells expressing wild type FLT3 after 72 hrs by MTS method; assay type: functional; conditions: RS4-11, 72 h
K562 = experiment: Antiproliferation activity against human K562 cells expressing wild type BCR/ABL after 72 hrs by MTS method; assay type: functional; conditions: K562, 72 h
U-937 = experiment: Antiproliferation activity against human FLT3 gene-deficient U937 cells after 72 hrs by MTS method; assay type: functional; conditions: U-937, 72 h
MOLM-13 [14] = experiment: Antitumor activity against human MOLM13 cells xenografted in athymic nu/nu nude mouse assessed as inhibition of tumor growth at 10 mg/kg, iv qd administered for 1 to 5 and 8 to 12 days measured during first 5 days of treatment; assay type: functional, organism-based; design: dose 10 mg/kg
Summary of the method: (§1)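 Athymic nu/nu mice (9 weeks old) received 1 × 10^6 MOLM-13 cells s.c. in the left flank. They were randomized at a mean tumor volume of about 200 mm3, with 7–8 per group. Dosing was iv once daily at 10 or 50 mg/kg on days 1–5 and 8–12, in 10% DMSO/20% Cremophor/70% saline. Vehicle controls were dosed the same way. Caliper volume = (width × length²)/2, reported as mean ± SEM.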

MV4-11 [15] = experiment: Antitumor activity against human MV4-11 cells xenografted in athymic nu/nu nude mouse assessed as inhibition of tumor growth at 50 mg/kg, iv qd for 1 to 5 and 8 to 12 days; assay type: functional, organism-based; design: dose 50 mg/kg
Summary of the method: (§2)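 Nude nu/nu mice (9 weeks old) received 1 × 10^6 MV4;11 cells s.c. in the left flank. Treatment began at a mean tumor volume of about 500 mm3, with n = 8 per group. Dosing was iv once daily at 10, 25 or 50 mg/kg on days 1–5 and 8–12, in DMSO/Cremophor/saline vehicle, with vehicle controls. Tumor volume was measured by caliper as (width × length²)/2.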

[16] = AUC (0 to infinity) in Sprague-Dawley rat at 5 mg/kg, iv and 20 mg/kg, po; assay type: ADME, organism-based; conditions: plasma
[17] = Clearance in Sprague-Dawley rat at 5 mg/kg, iv and 20 mg/kg, po; assay type: ADME, organism-based; conditions: in vivo
[18] = Volume of distribution at steady state in Sprague-Dawley rat at 5 mg/kg, iv and 20 mg/kg, po; assay type: ADME, organism-based; conditions: in vivo, read-out: Vdss
[19] = Half life in Sprague-Dawley rat at 5 mg/kg, iv and 20 mg/kg, po; assay type: ADME, organism-based; conditions: in vivo
MOLM-13 [20] = experiment: Antitumor activity against human MOLM13 cells xenografted in athymic nu/nu nude mouse assessed as tumor growth regression at 50 mg/kg, iv qd administered for 1 to 5 and 8 to 12 days; assay type: functional, organism-based; design: dose 50 mg/kg; summary of the method: as §1
MV4-11 [21] = experiment: Antitumor activity against human MV4-11 cells xenografted in athymic nu/nu nude mouse assessed as inhibition of tumor growth at 50 mg/kg, iv qd for 1 to 5 and 8 to 12 days measured after completion of treatment; assay type: functional, organism-based; design: dose 50 mg/kg; summary of the method: as §2
MV4-11 [22] = experiment: Antitumor activity against human MV4-11 cells xenografted in athymic nu/nu nude mouse assessed as tumor regrowth at 50 mg/kg, iv qd for 1 to 5 and 8 to 12 days measured after 20 days; assay type: functional, organism-based; design: dose 50 mg/kg; summary of the method: as §2
Mus musculus [23] = experiment: Toxicity in athymic nu/nu nude mouse harboring xenografted huma MOLM13 cells assessed as reduction of body weight at 50 mg/kg, iv for continuous 5 days; assay type: organism-based, MOLM-13; design: dose 50 mg/kg, route intravenous; scale not given: the % may be the effect or the level left; conditions: in vivo, 120 h
Mus musculus [24] = experiment: Toxicity in athymic nu/nu nude mouse harboring xenografted human MV4:11 cells assessed as reduction of body weight at 50 mg/kg, iv for continuous 5 days; assay type: organism-based; design: dose 50 mg/kg, route intravenous; scale not given: the % may be the effect or the level left; conditions: in vivo, 120 h
Mus musculus [25] = experiment: Toxicity in normal mouse assessed as reduction of body weight at 50 mg/kg, iv for continuous 5 days; conditions: in vivo, 120 h

Chain of High affinity nerve growth factor receptor (Homo sapiens) (P04629 33-796 limits assumed): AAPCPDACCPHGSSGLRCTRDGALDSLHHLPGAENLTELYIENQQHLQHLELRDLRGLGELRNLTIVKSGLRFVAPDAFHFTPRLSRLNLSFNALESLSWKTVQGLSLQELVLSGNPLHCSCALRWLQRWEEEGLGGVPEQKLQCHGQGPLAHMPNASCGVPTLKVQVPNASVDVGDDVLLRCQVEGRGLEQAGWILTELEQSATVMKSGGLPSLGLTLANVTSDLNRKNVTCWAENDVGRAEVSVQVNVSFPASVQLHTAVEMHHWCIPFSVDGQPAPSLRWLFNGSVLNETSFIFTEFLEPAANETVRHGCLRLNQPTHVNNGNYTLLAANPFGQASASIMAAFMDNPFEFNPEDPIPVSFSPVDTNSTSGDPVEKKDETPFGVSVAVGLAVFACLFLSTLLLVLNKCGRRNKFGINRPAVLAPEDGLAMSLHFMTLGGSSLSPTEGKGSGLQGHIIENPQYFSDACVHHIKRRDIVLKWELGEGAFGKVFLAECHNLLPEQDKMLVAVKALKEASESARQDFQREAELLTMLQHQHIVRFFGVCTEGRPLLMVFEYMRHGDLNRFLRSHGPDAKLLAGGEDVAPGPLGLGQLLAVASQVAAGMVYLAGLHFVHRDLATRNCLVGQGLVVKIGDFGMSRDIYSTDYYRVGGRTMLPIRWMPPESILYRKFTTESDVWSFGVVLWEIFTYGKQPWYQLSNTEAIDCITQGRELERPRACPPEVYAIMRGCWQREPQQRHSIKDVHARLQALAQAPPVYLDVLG
Chain of Vascular endothelial growth factor receptor 3 (Homo sapiens) (P35916 whole entry): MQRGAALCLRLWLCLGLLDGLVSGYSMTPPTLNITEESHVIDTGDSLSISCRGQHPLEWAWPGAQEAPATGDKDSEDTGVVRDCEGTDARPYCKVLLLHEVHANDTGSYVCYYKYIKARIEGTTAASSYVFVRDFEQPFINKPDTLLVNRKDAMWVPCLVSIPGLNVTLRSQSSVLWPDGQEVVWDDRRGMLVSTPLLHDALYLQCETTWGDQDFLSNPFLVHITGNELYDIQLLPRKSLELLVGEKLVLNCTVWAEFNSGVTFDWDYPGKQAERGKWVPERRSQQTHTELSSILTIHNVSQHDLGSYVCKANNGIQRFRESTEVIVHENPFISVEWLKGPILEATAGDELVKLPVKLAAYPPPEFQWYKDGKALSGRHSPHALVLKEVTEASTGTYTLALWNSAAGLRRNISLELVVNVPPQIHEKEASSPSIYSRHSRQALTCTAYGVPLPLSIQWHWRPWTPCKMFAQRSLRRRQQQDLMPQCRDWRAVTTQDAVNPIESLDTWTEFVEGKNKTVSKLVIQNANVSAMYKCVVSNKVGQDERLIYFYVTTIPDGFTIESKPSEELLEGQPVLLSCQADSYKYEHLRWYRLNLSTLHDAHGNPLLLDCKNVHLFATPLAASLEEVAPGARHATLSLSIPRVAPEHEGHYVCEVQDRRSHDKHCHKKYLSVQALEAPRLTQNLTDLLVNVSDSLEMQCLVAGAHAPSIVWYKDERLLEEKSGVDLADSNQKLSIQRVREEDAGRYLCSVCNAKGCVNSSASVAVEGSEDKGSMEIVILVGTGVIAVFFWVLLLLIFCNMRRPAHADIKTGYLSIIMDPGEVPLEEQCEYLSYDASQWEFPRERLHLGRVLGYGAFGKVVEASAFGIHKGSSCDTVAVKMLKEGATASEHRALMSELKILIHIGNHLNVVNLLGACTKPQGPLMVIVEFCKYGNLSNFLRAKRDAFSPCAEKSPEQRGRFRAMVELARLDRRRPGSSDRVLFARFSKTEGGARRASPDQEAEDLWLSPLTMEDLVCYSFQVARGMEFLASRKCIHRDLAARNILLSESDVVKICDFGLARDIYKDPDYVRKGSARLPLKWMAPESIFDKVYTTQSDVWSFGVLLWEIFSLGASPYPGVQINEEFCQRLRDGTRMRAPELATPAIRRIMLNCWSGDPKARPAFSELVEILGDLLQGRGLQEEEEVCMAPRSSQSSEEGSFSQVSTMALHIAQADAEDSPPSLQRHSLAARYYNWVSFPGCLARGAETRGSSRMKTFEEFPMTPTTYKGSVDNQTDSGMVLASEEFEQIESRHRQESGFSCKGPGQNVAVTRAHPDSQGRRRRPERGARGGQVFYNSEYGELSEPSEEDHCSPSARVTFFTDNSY
Chain of Macrophage colony-stimulating factor 1 receptor (Homo sapiens) (P07333 whole entry): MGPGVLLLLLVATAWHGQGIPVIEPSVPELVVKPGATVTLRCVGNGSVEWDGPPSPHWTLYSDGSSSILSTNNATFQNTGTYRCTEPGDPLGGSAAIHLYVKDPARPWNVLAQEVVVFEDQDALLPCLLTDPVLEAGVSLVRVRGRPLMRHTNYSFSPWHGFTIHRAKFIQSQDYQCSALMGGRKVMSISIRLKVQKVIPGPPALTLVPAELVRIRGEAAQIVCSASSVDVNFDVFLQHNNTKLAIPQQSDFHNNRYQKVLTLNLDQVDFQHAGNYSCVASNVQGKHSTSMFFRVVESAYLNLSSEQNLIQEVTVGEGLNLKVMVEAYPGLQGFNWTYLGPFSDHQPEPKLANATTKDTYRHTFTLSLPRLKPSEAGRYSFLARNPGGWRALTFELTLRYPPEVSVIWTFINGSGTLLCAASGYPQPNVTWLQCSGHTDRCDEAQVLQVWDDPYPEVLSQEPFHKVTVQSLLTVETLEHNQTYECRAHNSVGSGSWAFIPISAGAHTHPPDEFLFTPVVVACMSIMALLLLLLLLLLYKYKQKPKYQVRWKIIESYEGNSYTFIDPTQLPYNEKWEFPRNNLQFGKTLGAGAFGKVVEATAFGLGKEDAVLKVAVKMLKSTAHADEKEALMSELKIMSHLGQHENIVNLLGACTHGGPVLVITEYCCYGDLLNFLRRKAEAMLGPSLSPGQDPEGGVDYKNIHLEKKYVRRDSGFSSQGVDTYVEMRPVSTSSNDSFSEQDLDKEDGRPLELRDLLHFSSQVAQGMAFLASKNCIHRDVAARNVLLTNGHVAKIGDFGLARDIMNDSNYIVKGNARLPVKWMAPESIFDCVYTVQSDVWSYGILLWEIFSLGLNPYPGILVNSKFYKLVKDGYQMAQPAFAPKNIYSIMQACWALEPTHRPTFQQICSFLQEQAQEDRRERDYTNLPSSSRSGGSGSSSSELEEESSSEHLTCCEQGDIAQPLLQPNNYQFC
Chain of Proto-oncogene tyrosine-protein kinase receptor Ret (Homo sapiens) (P07949 whole entry): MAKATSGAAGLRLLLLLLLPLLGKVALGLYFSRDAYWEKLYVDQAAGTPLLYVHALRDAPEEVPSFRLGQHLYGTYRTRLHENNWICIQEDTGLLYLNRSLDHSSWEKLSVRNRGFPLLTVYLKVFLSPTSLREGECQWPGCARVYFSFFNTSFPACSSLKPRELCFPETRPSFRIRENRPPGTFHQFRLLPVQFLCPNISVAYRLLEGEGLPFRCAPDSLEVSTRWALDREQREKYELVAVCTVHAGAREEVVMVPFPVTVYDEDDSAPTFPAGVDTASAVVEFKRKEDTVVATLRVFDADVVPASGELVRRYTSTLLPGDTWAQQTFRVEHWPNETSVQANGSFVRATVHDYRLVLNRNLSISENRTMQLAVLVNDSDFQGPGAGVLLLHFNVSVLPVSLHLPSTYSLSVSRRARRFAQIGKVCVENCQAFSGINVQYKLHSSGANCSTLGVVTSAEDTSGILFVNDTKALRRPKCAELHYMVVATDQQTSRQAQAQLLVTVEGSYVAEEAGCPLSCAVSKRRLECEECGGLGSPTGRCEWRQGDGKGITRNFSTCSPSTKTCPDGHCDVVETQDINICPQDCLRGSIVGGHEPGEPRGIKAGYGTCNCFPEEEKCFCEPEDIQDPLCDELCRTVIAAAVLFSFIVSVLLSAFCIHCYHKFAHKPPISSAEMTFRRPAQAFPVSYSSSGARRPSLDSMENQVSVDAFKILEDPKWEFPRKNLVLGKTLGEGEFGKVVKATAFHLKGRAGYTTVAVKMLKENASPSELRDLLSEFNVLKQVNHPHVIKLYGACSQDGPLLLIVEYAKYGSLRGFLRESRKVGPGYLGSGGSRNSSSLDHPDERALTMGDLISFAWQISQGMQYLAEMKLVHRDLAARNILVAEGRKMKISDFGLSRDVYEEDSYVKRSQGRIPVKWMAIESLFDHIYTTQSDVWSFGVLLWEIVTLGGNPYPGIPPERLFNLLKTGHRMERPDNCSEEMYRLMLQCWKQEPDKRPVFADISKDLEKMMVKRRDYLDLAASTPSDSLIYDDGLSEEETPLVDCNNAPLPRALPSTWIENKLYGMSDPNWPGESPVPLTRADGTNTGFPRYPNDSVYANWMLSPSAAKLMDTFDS
Chain of Proto-oncogene tyrosine-protein kinase Src (Homo sapiens) (P12931 2-536 limits assumed): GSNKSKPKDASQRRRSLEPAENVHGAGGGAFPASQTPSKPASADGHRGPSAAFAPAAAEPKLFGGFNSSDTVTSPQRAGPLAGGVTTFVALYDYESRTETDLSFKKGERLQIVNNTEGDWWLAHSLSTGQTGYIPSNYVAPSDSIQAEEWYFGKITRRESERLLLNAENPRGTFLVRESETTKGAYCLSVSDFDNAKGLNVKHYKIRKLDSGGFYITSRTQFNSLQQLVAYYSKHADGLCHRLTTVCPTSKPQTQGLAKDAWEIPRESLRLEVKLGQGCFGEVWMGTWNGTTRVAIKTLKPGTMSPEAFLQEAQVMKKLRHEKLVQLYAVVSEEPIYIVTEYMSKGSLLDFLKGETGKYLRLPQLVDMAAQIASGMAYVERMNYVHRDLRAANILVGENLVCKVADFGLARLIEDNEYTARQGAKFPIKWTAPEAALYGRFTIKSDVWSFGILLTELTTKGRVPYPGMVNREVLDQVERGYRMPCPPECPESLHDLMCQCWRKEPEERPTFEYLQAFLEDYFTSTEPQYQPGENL

IC50 (Aurora kinase A): 290 nM | IC50 [1]: 290 nM | IC50 [2]: 310 nM | GI50 (MOLM-13 [3]): 21 nM | inhibition [4]: 96% | inhibition [5]: 71% | inhibition [6]: 44% | inhibition [7]: 31% | inhibition [8]: 27% | inhibition [9]: 24% | inhibition [10]: 18% | inhibition [11]: 16% | GI50 (MV4-11 [12]): 27 nM | GI50 (K562): > 10000 nM | GI50 (U-937): > 20000 nM | AUC(0-inf) [16]: 1400 ng·h/mL | clearance [17]: 57.4 mL/min/kg | Vd [18]: 6.6 L/kg | half-life [19]: 4.2 h
SMILES: Cc1nc(Nc2cc(-c3cccc(NS(=O)(=O)c4ccccc4)c3)n[nH]2)cc(N2CCN(C)CC2)n1
GI50 [13]: 10000 nM | Activity (MOLM-13 [14]): Active | Activity (MV4-11 [15]): Active | Activity (MOLM-13 [20]): Active | Activity (MV4-11 [21]): Active | Activity (MV4-11 [22]): inactive | Activity (Mus musculus [23]): < 3% | Activity (Mus musculus [24]): < 3% | Activity (Mus musculus [25]): Non-toxic

— ChEMBL document CHEMBL1806486, “Discovery and evaluation of 3-phenyl-1H-5-pyrazolylamine-based derivatives as potent, selective and efficacious inhibitors of FMS-like tyrosine kinase-3 (FLT3)” (Bioorg Med Chem, 2011)
